Assay results: ChEMBL document CHEMBL4513216, “Probing the Open Global Health Chemical Diversity Library for Multistage-Active Starting Points for Next-Generation Antimalarials” (ACS Infect Dis, 2020)

Experiment: Toxicity liver stage against HepG2, at 10uM
Format: cell-based
Design: test concentration 10 uM, cell line HepG2-A16-CD81EGFP
Conditions: human, HepG2-A16-CD81EGFP cells; read-out: INHIBITION
How it was run: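 Uninfected HepG2-A16-CD81EGFP cells, 3 × 10^3 per well, 1536-well, plated on prespotted compound at 10 μM final, parasite-free screening media added to match infected plates; puromycin 10 μM positive, DMSO 0.5% negative; run in parallel with 48 h PbLuc assay at 37 °C, 5% CO2; viability by CellTiter-Glo luminescence, normalized to controls.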

N#Cc1c2n(c3c(N)ncnc13)CCCCC2
cytotoxicity at 10 µM: 15.1%

COCCOc1ncccc1CNC(=O)N1CCOCC1
cytotoxicity at 10 µM: -43.8%

CCNC(=O)N[C@H]1C[C@@H](Cc2cc(CN3CCCCC3)on2)C1(C)C
cytotoxicity at 10 µM: -5.46%

O=c1c(NCCCO)c(N2CCN(c3ccccc3)CC2)c1=O
cytotoxicity at 10 µM: -3.66%

COc1ccc2nnc(CCCC(=O)NCc3ccccc3)n2n1
cytotoxicity at 10 µM: -4.1%

COc1cccc(OCC(=O)N2CCCSCC2CN2CCOCC2)c1 (stereo unspecified)
cytotoxicity at 10 µM: 4.01%

COC(=O)c1cc(OC)c(OC)cc1N(C)S(C)(=O)=O
cytotoxicity at 10 µM: 7.43%

O=C(c1ccoc1)N1CC[C@H]2[C@H]1CCN2S(=O)(=O)C1CC1
cytotoxicity at 10 µM: -139%

CCOc1ccc(C2SCC(=O)Nc3c2c(=O)[nH]n3C(C)C)cc1 (stereo unspecified)
cytotoxicity at 10 µM: 8.68%

CCN(Cc1nonc1C)C(=O)Cn1nc(C(F)(F)F)cc1C
cytotoxicity at 10 µM: 0.7%

CCN(CC)CCNc1nc(C(C)C)nc2c(C)nn(CC)c12
cytotoxicity at 10 µM: 8.99%

CCN(CC)c1nc(C)cc(C(=O)Nc2ccc(Br)cc2)n1
cytotoxicity at 10 µM: 6.46%

Cc1ccn(-c2ccnc(N3CCN(c4ncccn4)CC3)n2)n1
cytotoxicity at 10 µM: 13.4%

Cc1ccc(OCCCNC(=O)C2(C)CC(=O)N3C=CC=CC3=N2)cc1 (stereo unspecified)
cytotoxicity at 10 µM: 0.343%

Cc1cc(N(C)C)nc(C2COCCN2Cc2cc(C)on2)n1 (stereo unspecified)
cytotoxicity at 10 µM: -3.55%

O=C(c1cnco1)N1CCC(Cc2cccc3ncccc23)CC1
cytotoxicity at 10 µM: 6.79%

CN(CCc1ccncc1)Cc1c(C2CCCC2)[nH]c2ncccc12
cytotoxicity at 10 µM: 1.46%

O=C(CCn1cccn1)N1CCC(c2nnc(-c3ccccn3)o2)CC1
cytotoxicity at 10 µM: 0.125%

Cc1cc(N(C)C)nc(C2(C)CCCNC2)n1 (stereo unspecified)
cytotoxicity at 10 µM: 1.03%

COCC(=O)N1CCC(c2cc(N(C)C)cc(C)n2)CC1
cytotoxicity at 10 µM: 8.6%

CCCN(C(=O)c1cnc(C)cn1)c1nc2c(s1)CCc1c-2cnn1C
cytotoxicity at 10 µM: -28%

COc1cc(CN2CC[C@@]3(CCCO3)[C@@H](O)C2)ccc1F
cytotoxicity at 10 µM: -3.14%

Cc1c[nH]nc1C1CCN(S(=O)(=O)N(C)C)CC1
cytotoxicity at 10 µM: 0.462%

Cc1cnc(CN2CCCCC2c2nc(-c3ccccc3)no2)cn1 (stereo unspecified)
cytotoxicity at 10 µM: -42%

CN(CC(=O)NCC(F)(F)F)Cc1cccc2c1OCCO2
cytotoxicity at 10 µM: -18.7%

CC(OCC1CC1)C(=O)Nc1nccn1Cc1ccccc1 (stereo unspecified)
cytotoxicity at 10 µM: -6.79%

Cc1cc(C(=O)NC(C)Cc2ccc(N(C)C)cc2)n(C)n1 (stereo unspecified)
cytotoxicity at 10 µM: 1.19%

CCCS(=O)(=O)N1CCCC(c2nc(-c3ccccc3)c[nH]2)C1 (stereo unspecified)
cytotoxicity at 10 µM: 16.2%

CC(O)CN(C)C(=O)CCNC(=O)OC(C)(C)C (stereo unspecified)
cytotoxicity at 10 µM: -5.32%

Cn1cc(CN2CCS(=O)(=O)C(C)(C)C2)cn1
cytotoxicity at 10 µM: 0.512%

CN(CCc1ccccn1)C(=O)Nc1cccnc1N1CCCC1
cytotoxicity at 10 µM: -27.2%

CC1CCC(NS(=O)(=O)CC(=O)NC(C2CC2)C2CC2)CC1 (stereo unspecified)
cytotoxicity at 10 µM: -2.8%

CNc1snc(C)c1C(=O)NC(C)CC(=O)c1cccs1 (stereo unspecified)
cytotoxicity at 10 µM: -0.227%

COC(=O)C(O)C1CCN(CCc2ccncc2)CC1 (stereo unspecified)
cytotoxicity at 10 µM: 11.8%

C1CCC(CSc2nnnn2C2CC2)OC1 (stereo unspecified)
cytotoxicity at 10 µM: 5.29%

COc1ccc(CCNC(=O)C(C)Nc2cc(C)ccc2C)cc1 (stereo unspecified)
cytotoxicity at 10 µM: -5.71%

CCN(CC1CN(Cc2c(C)noc2C)CCO1)c1cccnn1 (stereo unspecified)
cytotoxicity at 10 µM: -7.99%

O=C(NCc1nnc2n1CCCCC2)N(Cc1ccccn1)C1CC1
cytotoxicity at 10 µM: 2.46%

CC(O)(CNC(=O)NCc1cccc(-n2cncn2)c1)c1ccco1 (stereo unspecified)
cytotoxicity at 10 µM: 15%

O=C(NCc1nccn1CCc1ccccc1)NCC1CCC1
cytotoxicity at 10 µM: 4.7%

Cc1cnc(CN2CC=C(c3c[nH]c4ncccc34)CC2)o1
cytotoxicity at 10 µM: 25%

CC(CC(=O)NCCNS(C)(=O)=O)C1CCCCC1 (stereo unspecified)
cytotoxicity at 10 µM: 6.43%

Cc1nc(C2CCCN2Cc2cc(Cl)c3c(c2)OCO3)no1 (stereo unspecified)
cytotoxicity at 10 µM: 7.51%

CN(C)CCNC(=O)Nc1cccc(C[S+]([O-])Cc2ccccc2)c1 (stereo unspecified)
cytotoxicity at 10 µM: 6.59%

CCN(C(=O)CN(Cc1cccc(O)c1)C1CCC(O)CC1)C1CC1 (stereo unspecified)
cytotoxicity at 10 µM: 1.31%

Cc1occc1CN(C)C(=O)Nc1ccc(=O)n(C)c1
cytotoxicity at 10 µM: -53.5%

Cc1ccc(CNC(=O)c2c[nH]nc2NC(=O)C2COCCO2)cc1 (stereo unspecified)
cytotoxicity at 10 µM: -9.95%

Cc1cc(NCc2cccc(C#N)c2)ccc1Br
cytotoxicity at 10 µM: 7.99%

CC(C)(NC(=O)Cc1ccccc1F)C(C)(C)C(=O)O
cytotoxicity at 10 µM: -9.1%

CCN(C(=O)COC)C(c1ccc(Cl)cc1)c1ccccn1 (stereo unspecified)
cytotoxicity at 10 µM: -9.7%

COc1ccccc1C(C)CC(=O)N1CC[C@H](O)C1 (stereo partly specified)
cytotoxicity at 10 µM: -55.7%

Cc1cccc(C2(NCCCS(C)(=O)=O)CCCC2)c1
cytotoxicity at 10 µM: 1.3%

OC(CNC1CCSCC1)c1cccc(OCc2ccccc2)c1 (stereo unspecified)
cytotoxicity at 10 µM: 8.22%

c1cnn(CC2CN(c3ncnc4sccc34)CCO2)c1 (stereo unspecified)
cytotoxicity at 10 µM: 25.1%

CN(C)C(=O)CN1CCO[C@H]2CN(Cc3cccc(F)c3)C[C@H]21
cytotoxicity at 10 µM: -97.2%

Cc1noc([C@@]23CCO[C@@H]2CCN(S(=O)(=O)c2cccnc2)C3)n1
cytotoxicity at 10 µM: -103%
